# High-throughput results: PubChem BioAssay, several laboratories
# UCH37 DUB inh = blocks the human deubiquitinase UCH37 | purified proteasome/UCH37, Ub-AMC cleavage fluorescence | inhibition, % (no concentration beside the values) | hit rate 0.33% among 330,000 | AID 588478;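 active = mean inhibition over replicate wells above about 20%, limit read from the data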
#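 Assay system: Proteasome-bound UCH37. Buffer or medium: pH 7.4 Tris-HCl (50 mM) with ovalbumin, ATP-MgCl2, DTT. Incubation: 30 min preincubation with enzyme, 25 min cleavage at room temperature. Measured by: fluorescence, ex 355 nm, em 460 nm. Read-out basis: percent inhibition. Control set: wells without proteasome as full block, compound-free enzyme plus substrate as uninhibited.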
# GSTO1 inh = GSTO1 inhibition, counter-screen for RBBP9 inhibitors; hit rate 1.1% among 300,000; inhibition, % at 5.96 µM; recombinant GSTO1, activity-based probe fluorescence polarization; P78417;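 active = inhibition above the campaign mean inhibition plus 3 SD, cut at about 35% in these data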
# PP5 inh = inhibitors of human protein phosphatase 5 (PP5). purified PP5c, OMFP substrate fluorescence. inhibition, % at 6.7 µM. hit rate 0.18% among 320,000. AID 1987;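 active = inhibition above the campaign's mean inhibition across all tested compounds plus 3 SD, cut at about 9.5% in these data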
# Apaf-1 inh = blocks human Apaf-1 apoptosome activity; reconstituted apoptosome caspase-3 activity, DEVD-Rh110 fluorescence; inhibition, % at 20 µM; hit rate 0.71% among 330,000; AID 489030; active = inhibition of at least 40% at 20 µM
#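 System: reconstituted apoptosome with Apaf-1, cytochrome c, caspase-9, procaspase-3, dATP; Signal: Rh110 fluorescence intensity; Schedule: 30 min compound preincubation, 50 min activation, room temperature; Reagent: cytochrome c trigger plus (Z-DEVD)2-Rh110 caspase-3 substrate.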
# PAD4 inh = blocks human protein arginine deiminase 4; Q9UM07; recombinant PAD4, RCA probe fluorescence polarization; inhibition, % at 6.36 µM; hit rate 0.41% among 330,000;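 active = percent inhibition above a cutoff equal to the mean of all tested compounds plus 3 SD, cut at about 15% in these data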
# Fh CTSL1 inh = blocks F. hepatica cathepsin L1 in PFM18AAP counter-screen | inhibition, % at 5.96 µM | recombinant F. hepatica cathepsin L1, Z-Leu-Arg-MCA fluorescence | hit rate 0.49% among 300,000;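 active = inhibition above the mean of all tested compounds plus 3 SD, set per screening campaign, cut at about 17% in these data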
# PAD4 FP conf = PAD4 (human) inhibition, confirmed; shares compounds with PAD4 inh; AID 488796; recombinant PAD4, RCA probe fluorescence polarization; inhibition, % at 6.36 µM; hit rate 28% among 1,200;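 active = mean inhibition across replicates above the hit cutoff set by the earlier primary screen, cut at about 15% in these data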;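 also: inhibitors block active-site labeling by the probe so polarization falls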
# Numbers stand for hits; n = inactive; x = no result given. This is a sample that favours compounds with a hit; in the whole collection about 2% have one here.
SMILES,UCH37 DUB inh,GSTO1 inh,PP5 inh,Apaf-1 inh,PAD4 inh,Fh CTSL1 inh,PAD4 FP conf
Cn1ncc(Cl)c1C(=O)NN=Cc1cc2c(cc1[N+](=O)[O-])OCO2,n,x,x,x,x,x,x
Cc1ccc2nc(N(CCN(C)C)C(=O)c3cc(Cl)sc3Cl)sc2c1,n,n,n,n,n,n,x
O=C(c1ccncc1)N1N=C(C2CC2)CC1(O)C(F)(F)F (configuration not stated),n,n,n,n,24,n,n
CCc1ccc(OCC(=O)NN=Cc2ccco2)c([N+](=O)[O-])c1,n,x,x,x,x,x,x
Cc1cc[n+](-c2[nH]c(=O)sc2C=N/N=C(\[O-])c2ccccc2)cc1,n,x,x,x,x,x,x
C(=Nc1ccc(N2CCOCC2)cc1)c1c[nH]c2ccccc12,n,n,n,n,17,n,n
NN=C(c1ccccc1)C12CN3CN(CN(C3)C1)C2,n,x,x,x,x,x,x
Oc1cccc(C=NN=Cc2cccc(O)c2O)c1O,n,x,x,x,x,x,x
O=C(NN=Cc1ccc(F)c(F)c1)c1cc2c(s1)-c1ccccc1CC2,n,x,x,x,x,x,x
CC(CC(=O)Nc1cccc(C(F)(F)F)c1)=NNC(=O)C(=O)NCCO,n,x,x,x,x,x,x
O=C(NCc1ccccn1)Nc1ccccc1C(F)(F)F,n,n,n,n,35,n,n
COCC(C)NC(=O)NC(=O)c1ccc(Cl)cc1 (configuration not stated),n,n,n,n,n,n,x
COc1ccc(-c2[nH]nc3c2C(c2ccsc2)C(C#N)=C(N)O3)cc1 (configuration not stated),n,n,n,n,n,n,x
CCN(CC)c1ccc(C=NNC(=O)Cc2cccs2)cc1,n,x,x,x,x,x,x
Nc1ccc(-c2c3ccc(=O)cc-3oc3cc(O)ccc23)c(C(=O)O)c1,x,x,n,n,21,x,n
CCOC(=O)c1cc(C)sc1NC(=O)CSC1=NCCS1,n,n,n,n,15,n,19
O=C(Nc1ccccn1)C(=O)N1CCCCC1,n,n,n,n,36,n,n
COc1cccc(N2CCN(C(=O)c3cn(Cc4ccccc4)nc3-c3cccnc3)CC2)c1,n,x,n,n,21,x,n
Cc1ccc(C)c(NC(=O)CN(C)C(=O)c2cccc(S(=O)(=O)N3CCCC3)c2)c1,n,x,x,n,x,x,x
Cc1ccc(C=NNC(=O)c2ccccc2OCc2cccc(Br)c2)o1,n,x,x,x,x,x,x
CCC(C)C(C)=NNC(=O)c1ccccc1OCCOc1ccccc1 (configuration not stated),n,x,x,x,x,x,x
Cc1ccc(-n2ncc3c(SCC(=O)NNC(=O)C(C)C)ncnc32)cc1,n,n,n,n,n,n,x
CC(=O)Nc1cccc(C(=O)/C=C/c2ccco2)c1,n,n,n,n,n,n,x
CN(C)CCN(Cc1ccccc1)c1ccccn1,n,n,n,n,73,n,n
CC(CCc1ccccc1)NC(=O)CNC(=O)COc1ccccc1 (configuration not stated),n,n,n,n,30,n,n
SMILES,UCH37 DUB inh,GSTO1 inh,PP5 inh,Apaf-1 inh,PAD4 inh,Fh CTSL1 inh,PAD4 FP conf
CCCSc1nnc(Sc2nnnn2-c2ccccc2)s1,n,n,n,n,35,n,20
Cc1ccc(-n2nc(C)c3c2OC(N)=C(C#N)C3c2cccs2)cc1 (configuration not stated),n,n,n,n,41,n,n
Cc1cc(C)c2c(c1)-c1c(ssc1=S)C(C)(C)N2C(=O)CSc1nncn1C,n,n,n,n,34,n,32
Cc1ccc2nc(C)cc(NN=Cc3cccc(O)c3)c2c1,n,x,x,x,x,x,x
Cc1ccccc1C1CC(=O)Oc2cc(O)ccc21 (configuration not stated),n,x,x,n,82,x,78
COC(=O)C1C(O)=C(C=Nc2ccc(N)cc2)C(=O)CC1(C)C (configuration not stated),n,n,n,n,47,n,n
